UBC13 polyUb – UBC13 polyubiquitin chain formation inhibitors, primary screen, biochemical, TR-FRET, uHTS | Ubiquitin-conjugating enzyme E2 N (Homo sapiens), P61088 | inhibition, % at 20 µM | actives 0.47% (n = 330,000) | AID 485273, 2010; in the data active means inhibition above about 45%, passing the limit was not always enough
Target sequence (P61088 whole entry, looked up): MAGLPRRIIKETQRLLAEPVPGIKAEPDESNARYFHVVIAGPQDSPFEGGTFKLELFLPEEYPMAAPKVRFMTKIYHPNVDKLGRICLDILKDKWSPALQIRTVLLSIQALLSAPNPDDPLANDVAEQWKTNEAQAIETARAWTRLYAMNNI
Apaf-1 inh – inhibitors of human Apaf-1 apoptosome, primary screen, biochemical, DEVD-Rh110 fluorescence, uHTS; reconstituted apoptosome caspase-3 activity; actives 0.71% (n = 330,000); inhibition, % at 20 µM; Apoptotic protease-activating factor 1 (Homo sapiens), O14727; active means inhibition of at least 40% at 20 µM;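 further: plate controls were DMSO wells for no effect and DEVD-CHO caspase inhibitor wells for full effect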
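System: Apoptosome proteins | Medium: Hepes pH 7.5 with detergent and BSA | Also added: Cytochrome c trigger plus (Z-DEVD)2-Rh110 caspase-3 substrate | Incubation: 30 min compound preincubation, 50 min activation, room temperature | Detection: Rhodamine 110 fluorescence at Ex 480/Em 540 nm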
beta cell repl – inducers of MIN6 beta-cell proliferation, primary screen, ATP luminescence, uHTS; proliferation, % at 10 µM; AID 2380, 2010; MIN6 cells proliferation, ATPlite luminescence, 48 h; cells starved in 0.2% serum; 100% = growth in 10% serum; actives 0.29% (n = 330,000);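 active means compounds whose signal lies at least 3.5 SD above the mean of all wells on their plate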;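 further: 0% = DMSO-treated cells in low-serum medium and 100% = 10% serum control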
MPTP block – mitochondrial permeability transition pore inhibitors, primary screen, biochemical, isolated mouse mitochondria, absorbance; Ca2+ swelling absorbance, 30 min; inhibition, % at 10 µM; actives 1.4% (n = 360,000);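 active means inhibition of 50% or more, scaled per plate between neutral and stimulator controls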;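 further: 0% = DMSO wells given calcium and 100% = 1 mM EGTA wells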
Exocytosis inh – LAMP-1 surface exposure blockers, TALL-104 cells – cell-based, flow cytometry, MLPCN library, primary screen | TALL-104 LAMP-1 surface exposure; cells stimulated with thapsigargin and PMA | actives 0.66% (n = 360,000) | inhibition, % at 10 µM | AID 651702, 2012;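 active means inhibition above about 55%, limit read from the data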
iPSC survival up – enhancers of single-cell hiPSC survival, primary screen, ATPlite luminescence; actives 0.044% (n = 360,000); survival enhancement, % at 20 µM; 100% = ROCK inhibitor wells, 0% = DMSO; in the data active means survival enhancement above about 18%;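 further: cells exposed to compounds for 16 hours before the ATP read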
Rh123 counter – fluorescence retest of MPTP screen hits in isolated mitochondria, single concentration; shares compounds with MPTP block; membrane potential, Rhodamine 123 fluorescence; inhibition, % at 10 µM; actives 78% (n = 5,000); AID 624504, 2012; in the data active means inhibition above about 22%;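 further: 0% = DMSO vehicle and 100% = positive control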
The depositor's hits bear a star; . = no result given. Rows were chosen to be rich in hits. Some 3% of all compounds tested hit in one or more screens of this group.

SMILES | UBC13 polyUb | Apaf-1 inh | beta cell repl | MPTP block | Exocytosis inh | iPSC survival up | Rh123 counter
O=C1[C@H]2CCC=C[C@H]2[C@H](c2cccc(Br)c2)N1Cc1ccccc1 | . | 25 | . | 0 | -2 | 2 | .
CCCCNc1nc(NCc2ccccc2)nc2ccccc12 | . | . | . | 78* | 6 | -1 | 118*
Cc1cc(C)cc(NC(=O)Nc2cc(S(=O)(=O)N(C)C)ccc2C)c1 | -15 | -1 | 3 | 64* | -9 | 0 | 84*
Cc1ccc(CC(=O)OC(C)C(=O)NC2CCCCC2C)cc1C (stereo not drawn) | 6 | 10 | 10 | 0 | 9 | -1 | .
Oc1c(Cl)cc(Cl)cc1CNc1ccc(Br)cn1 | -2 | 22 | -7 | 72* | -3 | 2 | 83*
COc1ccc(NC(=O)Cn2c(C)cc(=O)c3ccccc32)cc1 | 5 | -5 | 0 | 61* | 1 | -2 | 41*
COc1cccc(NC(=O)CCc2nc(-c3ccccc3F)no2)c1 | -4 | 8 | -2 | 0 | -1 | 5 | .
COC(=O)c1sccc1NC(=O)Nc1ccc(Cl)c(Cl)c1 | 31 | -8 | -3 | 103* | -6 | 0 | 107*
N#C/C(=C(/O)c1cccc(F)c1)c1nc2ccccc2s1 | -12 | 4 | -6 | 87* | 4 | 1 | 86*
COc1ccc(Br)cc1/C(C)=N/NC1=NCCN1 | 9 | -6 | 2 | 105* | 4 | -1 | 31*
N#CCCN(C(=O)Nc1ccc(Cl)c(Cl)c1)c1ccccc1 | 6 | 15 | 3 | 97* | 3 | 3 | 93*
COCC1CCN(C(=O)c2cc(COc3ccc4ncccc4c3)on2)CC1 | 18 | -2 | -6 | 74* | -2 | -1 | 81*
C[C@@H]1CN([C@@H](C)CO)C(=O)CCCn2cc(nn2)CO[C@H]1CN(C)C(=O)c1cc(-c2ccccc2)on1 | . | . | . | 0 | -2 | 2 | .
COc1ccc(NC(=O)c2c(Cl)cnn2C)c(C)c1 | 6 | -8 | -3 | 0 | 0 | -1 | .
COc1cc(NC(=S)Nc2ccc(Br)cc2Cl)c(OC)cc1Cl | -8 | 22 | 0 | 90* | -4 | -1 | 89*
CC(C)N(C(C)C)S(=O)(=O)c1ccc(NC(=O)c2cnccn2)cc1 | -13 | 3 | -3 | 0 | 1 | -1 | .
O=C(NC(c1ccc(Cl)cc1)c1cccnc1)C1CCN(CCOc2ccc(Cl)cc2Cl)CC1 (stereo not drawn) | . | . | . | 1 | 6 | 9 | .
CC1CCN(S(=O)(=O)c2ccc(NC(=O)C3CCCCC3C(=O)O)cc2)CC1 (stereo not drawn) | . | . | . | -1 | 1 | -3 | .
CCC1(CC)NC(=O)N(CC(=O)OCc2nc3cc(C(=O)OC)ccc3c(=O)[nH]2)C1=O | 2 | -5 | -2 | 0 | -3 | 0 | .
CCOC(=O)c1ccc(NC(=S)NC(=O)C2CCCC2)cc1 | -4 | 16 | -7 | 1 | 5 | 0 | .
COc1ccc2[nH]c(=O)c(CN(C)C(=O)c3ccncc3)cc2c1 | 3 | -16 | 0 | 3 | 1 | -2 | .
CC(C)c1ccc(S(=O)(=O)Nc2ccc(SC(F)F)cc2)cc1 | -13 | 5 | 0 | 72* | -3 | 4 | 83*
CCOC(=O)N1CCN(c2ncnc3c2[nH]c2ccc(F)cc23)CC1 | 10 | 0 | -3 | 98* | 2 | 5 | 84*
Cn1c(NC(=O)c2ccc(Cl)cc2)cc(=O)n(C)c1=O | -26 | 6 | 1 | 0 | 0 | -2 | .
COc1ccc(Cl)cc1NC(=S)NCCSc1ccc(C)cc1 | -6 | 12 | -6 | 82* | 4 | 3 | 81*
CN1C(C(=O)Nc2ccc(OC(F)(F)F)cc2)=CC(c2cccs2)=NS1(=O)=O | -13 | -12 | -3 | 74* | 6 | 0 | 84*
COc1ccc(C=C(C(=O)O)c2ccc(OC)cc2)cc1 | . | . | . | -1 | 4 | -1 | .
